These results are taken from ChEMBL document CHEMBL5653631, “A Potent and Selective ULK1 Inhibitor Suppresses Autophagy and Sensitizes Cancer Cells to Nutrient Stress” (iScience, 2018).

In general, inhibition refers to how much of the control response was suppressed.

The target in test [1] is Tyrosine-protein kinase JAK2 (Homo sapiens) (UniProt O60674). The test is described as follows: Inhibition of human recombinant JAK2 at 40 nM related to control ULK1.
Test [2] deals with Insulin-like growth factor 1 receptor (Homo sapiens) (UniProt P08069). The test is described as follows: Inhibition of human recombinant IGF1R at 40 nM related to control ULK1.
The target in test [3] is Insulin receptor-related protein (Homo sapiens) (UniProt P14616). The experiment in a line: Inhibition of human recombinant IRR at 40 nM in presence of ATP by radiometric assay relative to control.
Test [4] has as its target Mitogen-activated protein kinase 8 (Homo sapiens) (UniProt P45983). The test is described as follows: Inhibition of human recombinant JNK1 at 500 nM in presence of ATP by radiometric assay relative to control.
Test [5] concerns the target Serine/threonine-protein kinase PRP4 homolog (Homo sapiens) (UniProt Q13523). The test is described as follows: Inhibition of human recombinant PRP4 at 500 nM related to control ULK1.
The target of test [6] is T1, Serine/threonine-protein kinase ULK2 (Homo sapiens) (UniProt Q8IYT8).
T1 sequence (whole entry): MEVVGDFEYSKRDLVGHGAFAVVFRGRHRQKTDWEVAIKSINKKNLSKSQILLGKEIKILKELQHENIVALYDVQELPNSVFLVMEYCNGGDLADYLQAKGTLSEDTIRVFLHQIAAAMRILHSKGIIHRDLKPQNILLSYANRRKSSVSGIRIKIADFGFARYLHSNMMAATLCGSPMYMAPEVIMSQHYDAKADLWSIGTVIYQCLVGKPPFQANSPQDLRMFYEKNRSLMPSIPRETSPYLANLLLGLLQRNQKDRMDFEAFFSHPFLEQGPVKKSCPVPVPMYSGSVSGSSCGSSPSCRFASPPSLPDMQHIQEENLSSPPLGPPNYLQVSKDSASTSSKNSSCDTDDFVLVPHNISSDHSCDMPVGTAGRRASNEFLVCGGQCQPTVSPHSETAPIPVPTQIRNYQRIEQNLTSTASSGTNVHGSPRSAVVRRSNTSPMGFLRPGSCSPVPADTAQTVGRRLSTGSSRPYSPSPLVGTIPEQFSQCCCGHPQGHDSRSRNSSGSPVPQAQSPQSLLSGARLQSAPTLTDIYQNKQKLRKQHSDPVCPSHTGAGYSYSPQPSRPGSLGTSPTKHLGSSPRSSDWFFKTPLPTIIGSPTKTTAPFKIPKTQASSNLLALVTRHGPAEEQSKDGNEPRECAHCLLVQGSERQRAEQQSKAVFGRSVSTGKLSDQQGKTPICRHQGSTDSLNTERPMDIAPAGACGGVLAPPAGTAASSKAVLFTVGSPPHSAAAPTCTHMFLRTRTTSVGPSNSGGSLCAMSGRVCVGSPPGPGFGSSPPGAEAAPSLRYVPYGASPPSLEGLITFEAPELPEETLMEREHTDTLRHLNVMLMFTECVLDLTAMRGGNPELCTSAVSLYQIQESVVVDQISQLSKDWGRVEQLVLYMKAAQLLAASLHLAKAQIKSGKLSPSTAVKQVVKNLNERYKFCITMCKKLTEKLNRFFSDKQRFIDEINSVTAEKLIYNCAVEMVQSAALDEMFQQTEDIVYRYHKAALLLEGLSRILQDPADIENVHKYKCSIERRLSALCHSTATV
The experiment in a line: Inhibition of human recombinant ULK2 at 500 nM in presence of ATP by radiometric assay relative to control.

In test [7] the target is T2, Eukaryotic elongation factor 2 kinase (Homo sapiens) (UniProt O00418).
T2 sequence (whole entry): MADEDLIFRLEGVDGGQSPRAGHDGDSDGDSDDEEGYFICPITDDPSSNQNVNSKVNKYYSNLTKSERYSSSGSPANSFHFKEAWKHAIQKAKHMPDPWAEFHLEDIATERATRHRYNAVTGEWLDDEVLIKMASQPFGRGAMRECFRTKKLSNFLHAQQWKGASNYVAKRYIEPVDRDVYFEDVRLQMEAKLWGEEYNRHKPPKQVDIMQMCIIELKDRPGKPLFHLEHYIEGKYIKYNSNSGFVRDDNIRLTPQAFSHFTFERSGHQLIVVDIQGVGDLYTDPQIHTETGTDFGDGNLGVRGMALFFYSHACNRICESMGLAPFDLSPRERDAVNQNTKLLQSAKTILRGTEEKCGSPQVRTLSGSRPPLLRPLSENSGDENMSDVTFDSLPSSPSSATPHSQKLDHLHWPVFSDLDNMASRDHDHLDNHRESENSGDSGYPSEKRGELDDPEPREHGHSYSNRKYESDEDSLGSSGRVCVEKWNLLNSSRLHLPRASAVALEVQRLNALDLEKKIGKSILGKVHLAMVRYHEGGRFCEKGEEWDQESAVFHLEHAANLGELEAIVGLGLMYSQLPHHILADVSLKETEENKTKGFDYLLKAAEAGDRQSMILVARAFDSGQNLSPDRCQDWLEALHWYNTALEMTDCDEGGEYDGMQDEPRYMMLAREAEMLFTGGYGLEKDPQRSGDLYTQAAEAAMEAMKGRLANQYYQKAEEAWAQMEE
The test is described as follows: Inhibition of human recombinant eEF2K at 15 nM in presence of ATP by radiometric assay relative to control.

For test [8], the target named is Serine/threonine-protein kinase ATR (Homo sapiens) (UniProt Q13535). The test is described as follows: Inhibition of human recombinant ATR at 15 nM in presence of ATP by radiometric assay relative to control. Summed up:
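Panel of 327 recombinant human kinases, each assayed in vitro by radiometric activity assay in duplicate at a single inhibitor concentration per compound, chosen with reference to its ULK1 inhibition. Activity remaining was expressed as percent of vehicle control, and percent inhibition was calculated as 100 minus percent activity remaining.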

For test [9], the target named is Receptor tyrosine-protein kinase erbB-4 (Homo sapiens) (UniProt Q15303). The test is described as follows: Inhibition of human recombinant ErbB4 at 15 nM in presence of ATP by radiometric assay relative to control.
For test [10], the target named is Calcium/calmodulin-dependent protein kinase type 1B (Homo sapiens) (UniProt Q6P2M8). The test is described as follows: Inhibition of human recombinant CaMK1b at 15 nM in presence of ATP by radiometric assay relative to control.
Test [11] has as its target Serine/threonine-protein kinase/endoribonuclease IRE1 (Homo sapiens) (UniProt O75460). The test is described as follows: Inhibition of human recombinant IRE1 at 15 nM in presence of ATP by radiometric assay relative to control.
The target in test [12] is Serine/threonine-protein kinase pim-2 (Homo sapiens) (UniProt Q9P1W9). The experiment in a line: Inhibition of human recombinant PIM2 at 15 nM related to control ULK1.

Sequence of Serine/threonine-protein kinase/endoribonuclease IRE1 (Homo sapiens) (O75460 19-977 limits assumed): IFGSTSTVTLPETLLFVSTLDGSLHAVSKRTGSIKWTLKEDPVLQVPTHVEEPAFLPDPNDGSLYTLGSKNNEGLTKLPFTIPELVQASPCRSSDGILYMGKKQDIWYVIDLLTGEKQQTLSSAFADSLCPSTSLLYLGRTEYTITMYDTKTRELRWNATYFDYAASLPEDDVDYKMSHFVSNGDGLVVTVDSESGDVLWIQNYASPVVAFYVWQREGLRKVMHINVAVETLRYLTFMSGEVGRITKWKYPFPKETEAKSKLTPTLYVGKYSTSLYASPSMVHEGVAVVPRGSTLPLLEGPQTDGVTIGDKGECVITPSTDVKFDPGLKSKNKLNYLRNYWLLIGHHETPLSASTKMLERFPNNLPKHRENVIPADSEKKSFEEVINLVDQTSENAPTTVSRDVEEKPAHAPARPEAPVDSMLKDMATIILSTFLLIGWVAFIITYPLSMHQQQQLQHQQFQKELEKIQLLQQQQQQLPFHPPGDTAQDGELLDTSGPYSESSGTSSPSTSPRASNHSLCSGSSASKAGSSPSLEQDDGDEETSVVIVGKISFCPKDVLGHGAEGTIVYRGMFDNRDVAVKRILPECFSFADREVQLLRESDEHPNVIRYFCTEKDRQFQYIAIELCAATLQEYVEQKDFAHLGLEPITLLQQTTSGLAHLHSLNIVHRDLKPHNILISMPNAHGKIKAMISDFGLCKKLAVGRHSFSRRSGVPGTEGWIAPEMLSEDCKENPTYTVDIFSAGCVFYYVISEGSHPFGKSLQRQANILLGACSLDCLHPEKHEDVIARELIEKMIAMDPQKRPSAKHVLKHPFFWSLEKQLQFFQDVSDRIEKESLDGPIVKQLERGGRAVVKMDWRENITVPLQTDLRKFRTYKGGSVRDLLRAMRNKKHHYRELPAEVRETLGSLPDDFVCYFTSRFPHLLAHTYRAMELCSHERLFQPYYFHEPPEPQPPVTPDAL
Sequence of Serine/threonine-protein kinase PRP4 homolog (Homo sapiens) (Q13523 whole entry): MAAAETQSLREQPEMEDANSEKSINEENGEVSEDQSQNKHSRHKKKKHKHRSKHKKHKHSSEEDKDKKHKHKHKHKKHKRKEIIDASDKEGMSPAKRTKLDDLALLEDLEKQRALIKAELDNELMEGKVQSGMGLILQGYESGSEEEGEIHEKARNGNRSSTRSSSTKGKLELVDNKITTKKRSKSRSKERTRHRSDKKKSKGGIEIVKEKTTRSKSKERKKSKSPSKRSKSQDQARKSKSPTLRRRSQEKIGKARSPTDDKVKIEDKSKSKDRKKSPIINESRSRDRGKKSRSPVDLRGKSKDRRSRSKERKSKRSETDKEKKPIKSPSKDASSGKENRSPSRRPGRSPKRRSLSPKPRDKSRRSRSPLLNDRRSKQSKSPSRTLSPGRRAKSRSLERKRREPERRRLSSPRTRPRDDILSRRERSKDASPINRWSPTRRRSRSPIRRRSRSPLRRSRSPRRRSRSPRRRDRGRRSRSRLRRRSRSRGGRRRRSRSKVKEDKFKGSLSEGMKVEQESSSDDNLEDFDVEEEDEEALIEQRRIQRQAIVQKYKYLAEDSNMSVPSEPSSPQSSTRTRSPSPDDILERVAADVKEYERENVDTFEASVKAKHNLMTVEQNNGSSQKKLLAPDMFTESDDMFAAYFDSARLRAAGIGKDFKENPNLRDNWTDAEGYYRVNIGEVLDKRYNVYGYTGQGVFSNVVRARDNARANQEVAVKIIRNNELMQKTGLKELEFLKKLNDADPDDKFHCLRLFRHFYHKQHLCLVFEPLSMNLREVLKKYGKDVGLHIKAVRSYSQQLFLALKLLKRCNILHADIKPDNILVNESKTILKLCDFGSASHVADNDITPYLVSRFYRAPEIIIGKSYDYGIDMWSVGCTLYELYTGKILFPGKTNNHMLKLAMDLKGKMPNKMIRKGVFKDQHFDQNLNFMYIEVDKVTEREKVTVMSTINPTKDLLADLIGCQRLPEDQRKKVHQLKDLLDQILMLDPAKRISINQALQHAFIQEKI
Sequence of Receptor tyrosine-protein kinase erbB-4 (Homo sapiens) (Q15303 whole entry): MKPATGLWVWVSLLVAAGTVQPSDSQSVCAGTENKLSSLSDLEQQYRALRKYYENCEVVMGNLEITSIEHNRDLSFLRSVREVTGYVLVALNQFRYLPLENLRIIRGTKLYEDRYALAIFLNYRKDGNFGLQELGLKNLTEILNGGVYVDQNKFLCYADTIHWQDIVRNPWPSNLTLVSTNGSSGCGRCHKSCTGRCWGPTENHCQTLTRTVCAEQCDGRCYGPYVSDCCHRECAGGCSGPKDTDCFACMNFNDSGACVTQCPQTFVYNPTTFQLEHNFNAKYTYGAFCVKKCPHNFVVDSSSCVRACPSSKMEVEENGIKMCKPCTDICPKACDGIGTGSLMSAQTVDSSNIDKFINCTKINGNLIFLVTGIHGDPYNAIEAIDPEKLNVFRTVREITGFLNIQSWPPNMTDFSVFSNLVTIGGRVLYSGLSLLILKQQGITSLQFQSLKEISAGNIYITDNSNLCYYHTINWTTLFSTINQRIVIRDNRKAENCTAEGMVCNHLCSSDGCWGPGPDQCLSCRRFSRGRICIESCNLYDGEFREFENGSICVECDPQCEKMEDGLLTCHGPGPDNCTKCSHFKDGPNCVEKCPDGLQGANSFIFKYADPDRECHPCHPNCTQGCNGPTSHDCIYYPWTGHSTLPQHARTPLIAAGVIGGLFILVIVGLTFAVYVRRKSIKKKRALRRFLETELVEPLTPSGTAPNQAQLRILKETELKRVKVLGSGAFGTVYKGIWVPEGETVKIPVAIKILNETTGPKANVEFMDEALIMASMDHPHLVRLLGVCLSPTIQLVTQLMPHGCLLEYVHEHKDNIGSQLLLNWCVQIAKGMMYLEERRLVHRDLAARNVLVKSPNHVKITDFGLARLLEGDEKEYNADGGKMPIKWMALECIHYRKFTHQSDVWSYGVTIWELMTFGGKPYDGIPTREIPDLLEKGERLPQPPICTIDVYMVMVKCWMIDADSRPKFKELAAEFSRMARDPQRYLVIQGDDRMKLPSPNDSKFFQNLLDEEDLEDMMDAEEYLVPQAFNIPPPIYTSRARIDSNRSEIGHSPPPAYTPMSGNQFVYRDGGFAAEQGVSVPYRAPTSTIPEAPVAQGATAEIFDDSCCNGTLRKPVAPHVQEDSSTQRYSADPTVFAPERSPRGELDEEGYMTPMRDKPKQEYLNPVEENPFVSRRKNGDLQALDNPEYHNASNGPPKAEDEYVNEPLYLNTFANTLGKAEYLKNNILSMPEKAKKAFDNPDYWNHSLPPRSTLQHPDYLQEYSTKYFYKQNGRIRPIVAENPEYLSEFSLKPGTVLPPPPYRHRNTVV
Sequence of Tyrosine-protein kinase JAK2 (Homo sapiens) (O60674 whole entry): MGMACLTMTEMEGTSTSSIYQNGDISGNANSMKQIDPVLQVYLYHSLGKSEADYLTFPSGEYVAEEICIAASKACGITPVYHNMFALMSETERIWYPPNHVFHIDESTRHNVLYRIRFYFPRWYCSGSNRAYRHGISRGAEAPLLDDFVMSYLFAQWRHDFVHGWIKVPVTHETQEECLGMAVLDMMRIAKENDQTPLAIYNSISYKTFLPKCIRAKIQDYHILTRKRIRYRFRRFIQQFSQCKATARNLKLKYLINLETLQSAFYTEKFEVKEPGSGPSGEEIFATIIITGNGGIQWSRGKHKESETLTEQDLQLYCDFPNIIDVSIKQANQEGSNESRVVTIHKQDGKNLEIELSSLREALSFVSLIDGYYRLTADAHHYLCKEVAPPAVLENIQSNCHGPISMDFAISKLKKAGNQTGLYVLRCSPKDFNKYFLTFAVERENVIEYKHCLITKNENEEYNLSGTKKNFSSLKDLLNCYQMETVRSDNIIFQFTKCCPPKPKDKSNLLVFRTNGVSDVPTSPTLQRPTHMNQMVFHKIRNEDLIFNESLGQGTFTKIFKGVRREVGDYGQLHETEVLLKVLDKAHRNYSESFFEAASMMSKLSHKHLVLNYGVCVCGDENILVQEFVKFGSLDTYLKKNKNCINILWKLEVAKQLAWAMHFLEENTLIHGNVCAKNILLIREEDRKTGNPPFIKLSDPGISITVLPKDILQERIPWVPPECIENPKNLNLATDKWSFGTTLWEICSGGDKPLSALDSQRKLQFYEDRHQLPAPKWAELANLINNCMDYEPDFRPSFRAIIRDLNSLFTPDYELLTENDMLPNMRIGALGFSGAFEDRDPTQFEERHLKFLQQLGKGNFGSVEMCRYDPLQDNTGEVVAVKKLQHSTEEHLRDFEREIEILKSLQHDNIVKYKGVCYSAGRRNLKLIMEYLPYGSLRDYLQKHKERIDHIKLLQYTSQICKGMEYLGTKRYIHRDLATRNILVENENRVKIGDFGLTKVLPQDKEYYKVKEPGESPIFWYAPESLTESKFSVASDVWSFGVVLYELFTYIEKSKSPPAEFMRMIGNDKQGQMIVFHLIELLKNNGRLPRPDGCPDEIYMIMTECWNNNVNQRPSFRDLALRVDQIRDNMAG
Sequence of Mitogen-activated protein kinase 8 (Homo sapiens) (P45983 whole entry): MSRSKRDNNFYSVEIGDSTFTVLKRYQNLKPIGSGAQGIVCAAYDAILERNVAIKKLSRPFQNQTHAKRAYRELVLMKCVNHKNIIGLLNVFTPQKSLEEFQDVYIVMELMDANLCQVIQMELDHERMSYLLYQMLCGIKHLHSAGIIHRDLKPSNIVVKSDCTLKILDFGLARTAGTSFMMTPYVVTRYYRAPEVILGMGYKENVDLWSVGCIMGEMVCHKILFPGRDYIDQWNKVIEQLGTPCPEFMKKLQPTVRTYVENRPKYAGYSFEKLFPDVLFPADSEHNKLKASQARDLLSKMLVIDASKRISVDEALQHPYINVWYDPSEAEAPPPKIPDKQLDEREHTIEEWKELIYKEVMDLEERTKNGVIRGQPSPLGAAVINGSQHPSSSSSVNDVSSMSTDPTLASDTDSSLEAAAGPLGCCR

Consider `O=C(N[C@@H](C1CC1)C(F)(F)F)c1cc(-c2cnn3cc(-c4ccc(F)cc4)cnc23)cs1`, for which the fold change (FC) in test [1] and in test [2] was 0 each time. In addition, the inhibition in test [3] worked out at 2%.
Regarding `CNC(=O)c1ccccc1Oc1nc(Nc2cc(OC)c(OC)c(OC)c2)ncc1Br`, the results for the inhibition in test [4] and in test [6] were 1% and 48%, respectively. Moreover, the fold change (FC) in test [5] worked out at 0.03.
With `CC(C)[C@H](NC(=O)c1cc(-c2cnn3cc(-c4ccc(OCCN5CCCCC5)cc4)cnc23)cs1)C(F)(F)F`, the inhibition amounted to 10% in test [7]; 4% in test [8]; 0% in [9]; 0% in test [10]; 0% in test [11]. In [12], the fold change (FC) is 0.
